Reference: ChEMBL document CHEMBL1157743, “Mitotic arrest induced by a novel family of DNA topoisomerase II inhibitors” (J Med Chem, 2010)
Calls of active or inactive are those of the source. The calls are words filed in the database; no cut-off is given here.

Experiments:
SW1573 [1] = assay: Antiproliferative activity against human SW1573 cells after 48 hrs by SRB assay; type: functional; conditions: SW1573, 48 h
How it was run: (§1)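 Human solid tumor lines and three immortalized nontumor lines in culture, exposed to the test agent. Read-out is growth inhibition, reported as GI50 (μM).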

HBL-100 [2] = assay: Antiproliferative activity against human HBL100 cells after 48 hrs by SRB assay; type: functional; conditions: HBL-100, 48 h; how it was run: as §1
WiDr [3] = assay: Induction of apoptosis in human WiDr cells assessed as early apoptotic cells at 6 uM after 24 hrs by annexin V/Pi staining technique; type: functional
HBL-100 [4] = assay: Cell cycle arrest in human HBL100 cells assessed as accumulation of cells in G2/M phase after 24 hrs by flow cytometry; type: functional, cell-based
How it was run: (§2)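 Flow cytometry of DNA content, giving the G0/G1, S, G2/M and sub-G1 fractions. Cells treated for 24 h at three doses alongside untreated controls. Values are means of at least two experiments.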

T47D [5] = assay: Antiproliferative activity against human T47D cells after 48 hrs by SRB assay; type: functional; how it was run: as §1
WiDr [6] = assay: Induction of apoptosis in human WiDr cells assessed as late apoptotic cells at 8 uM after 24 hrs by annexin V/Pi staining technique; type: functional
WiDr [7] = assay: Cell cycle arrest in human WiDr cells assessed as accumulation of cells in G2/M phase after 24 hrs by flow cytometry; type: functional, cell-based; how it was run: as §2
[8] = biological target: DNA topoisomerase 2-alpha (Homo sapiens) (UniProt P11388); assay: Inhibition of human topoisomerase 2 alpha assessed as inhibition of relaxation of Rel plasmid pHOT1 at 100 uM after 30 to 60 mins by gel electrophoresis relative to control
DNA topoisomerase 2-alpha (Homo sapiens), sequence (P11388 whole entry): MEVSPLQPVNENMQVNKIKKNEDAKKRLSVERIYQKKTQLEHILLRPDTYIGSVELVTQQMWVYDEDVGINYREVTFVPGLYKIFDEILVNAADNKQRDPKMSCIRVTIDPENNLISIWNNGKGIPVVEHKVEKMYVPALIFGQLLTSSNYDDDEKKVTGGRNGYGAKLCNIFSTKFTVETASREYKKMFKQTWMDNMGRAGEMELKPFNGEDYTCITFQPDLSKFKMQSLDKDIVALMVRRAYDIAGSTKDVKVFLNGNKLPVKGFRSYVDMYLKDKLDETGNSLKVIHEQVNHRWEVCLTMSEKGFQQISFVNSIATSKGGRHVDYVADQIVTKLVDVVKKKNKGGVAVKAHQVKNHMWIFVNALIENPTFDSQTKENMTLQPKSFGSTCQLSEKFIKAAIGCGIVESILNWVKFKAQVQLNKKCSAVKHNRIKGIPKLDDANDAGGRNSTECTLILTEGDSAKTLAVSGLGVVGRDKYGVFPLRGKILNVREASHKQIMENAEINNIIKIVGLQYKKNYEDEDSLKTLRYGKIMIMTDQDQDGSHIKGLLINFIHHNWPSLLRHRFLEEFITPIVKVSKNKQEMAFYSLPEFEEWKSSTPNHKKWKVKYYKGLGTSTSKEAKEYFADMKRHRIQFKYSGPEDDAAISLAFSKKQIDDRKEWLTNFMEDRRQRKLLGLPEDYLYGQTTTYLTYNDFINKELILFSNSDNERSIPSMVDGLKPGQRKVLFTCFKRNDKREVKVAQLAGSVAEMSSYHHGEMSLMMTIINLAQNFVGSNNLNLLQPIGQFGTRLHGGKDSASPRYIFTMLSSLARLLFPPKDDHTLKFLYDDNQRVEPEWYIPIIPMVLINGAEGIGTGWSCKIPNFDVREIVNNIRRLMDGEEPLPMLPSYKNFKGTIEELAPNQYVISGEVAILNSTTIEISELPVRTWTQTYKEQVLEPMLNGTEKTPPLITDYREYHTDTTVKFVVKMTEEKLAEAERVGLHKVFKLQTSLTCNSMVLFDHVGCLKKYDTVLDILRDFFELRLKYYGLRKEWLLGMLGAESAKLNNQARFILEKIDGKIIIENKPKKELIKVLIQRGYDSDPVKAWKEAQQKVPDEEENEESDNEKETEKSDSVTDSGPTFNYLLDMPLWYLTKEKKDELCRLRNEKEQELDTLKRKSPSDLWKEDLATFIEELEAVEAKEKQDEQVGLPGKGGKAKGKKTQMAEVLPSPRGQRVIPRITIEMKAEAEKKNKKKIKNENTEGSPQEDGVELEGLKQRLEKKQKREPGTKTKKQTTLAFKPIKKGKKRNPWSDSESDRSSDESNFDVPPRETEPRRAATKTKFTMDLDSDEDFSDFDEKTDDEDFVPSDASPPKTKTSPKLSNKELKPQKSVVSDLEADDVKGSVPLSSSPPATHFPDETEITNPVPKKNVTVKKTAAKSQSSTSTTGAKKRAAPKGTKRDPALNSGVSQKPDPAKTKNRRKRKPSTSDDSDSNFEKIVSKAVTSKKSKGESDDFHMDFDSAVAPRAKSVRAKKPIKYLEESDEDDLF
How it was run: (§3)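 Purified TOP2 incubated with negatively supercoiled plasmid pHOT1. Supercoiled, nicked and relaxed topoisomers separated by agarose gel electrophoresis. Compared with lanes without enzyme and with enzyme alone.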

[9] = biological target: DNA topoisomerase 2-alpha (Homo sapiens) (UniProt P11388); assay: Inhibition of human topoisomerase 2 alpha assessed as inhibition of relaxation of SC plasmid pHOT1 at 100 uM after 30 to 60 mins by gel electrophoresis relative to control; how it was run: as §3
HeLa [10] = assay: Induction of DNA damage in human HeLa cells assessed as phosphorylation of H2AX at 7.5 uM after 24 hrs by immunoblotting; type: functional, cell-based
How it was run: (§4)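 HeLa cells exposed at 7.5 μM, sampled at 3, 6, 12 and 24 h. Protein extracts probed by Western blot for phospho-Chk2, phospho-H2AX and cyclin B1. Phospho-histone H3 Ser10 detected with a phospho-specific antibody. Includes a positive-control lane.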

WiDr [11] = assay: Antiproliferative activity against human WiDr cells after 48 hrs by SRB assay; type: functional; how it was run: as §1
WiDr [12] = assay: Induction of apoptosis in human WiDr cells assessed as late apoptotic cells at 6 uM after 24 hrs by annexin V/Pi staining technique; type: functional
HeLa [13] = assay: Induction of DNA damage in human HeLa cells assessed as expression of cyclin B1 uM after 24 hrs by immunoblotting; type: functional, cell-based; how it was run: as §4
HeLa [14] = assay: Induction of apoptosis in human HeLa cells assessed as late apoptotic cells at 6 uM after 24 hrs by annexin V/Pi staining technique; type: functional
HeLa [15] = assay: Induction of DNA damage in human HeLa cells assessed as phosphorylation of ChK2 at 7.5 uM after 24 hrs by immunoblotting; type: functional, cell-based; how it was run: as §4
HeLa [16] = assay: Induction of apoptosis in human HeLa cells assessed as late apoptotic cells at 8 uM after 24 hrs by annexin V/Pi staining technique; type: functional
[17] = biological target: DNA topoisomerase 2-alpha (Homo sapiens) (UniProt P11388); assay: Inhibition of human topoisomerase 2 alpha assessed as inhibition of decatenation of KDNA at 100 uM after 30 to 60 mins by gel electrophoresis with ethidium bromide relative to control
How it was run: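 Decatenation assay: purified TOP2 incubated with kinetoplast DNA. Released minicircles (nicked, supercoiled and relaxed forms) resolved by agarose gel electrophoresis. Compared with lanes without enzyme and with enzyme alone, plus reference TOP2 inhibitors.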

WiDr [18] = assay: Induction of apoptosis in human WiDr cells assessed as early apoptotic cells at 8 uM after 24 hrs by annexin V/Pi staining technique; type: functional
[19] = Antiproliferative activity against human HS27 cells after 48 hrs by SRB assay; type: cell-based; how it was run: as §1
T47D [20] = assay: Induction of apoptosis in human T47D cells assessed as late apoptotic cells at 8 uM after 24 hrs by annexin V/Pi staining technique; type: functional
HeLa [21] = assay: Induction of apoptosis in human HeLa cells assessed as early apoptotic cells at 6 uM after 24 hrs by annexin V/Pi staining technique; type: functional
[22] = biological target: DNA topoisomerase 2-alpha (Homo sapiens) (UniProt P11388); assay: Inhibition of human topoisomerase 2 alpha assessed as inhibition of formation of Lin form of plasmid pHOT1 at 100 uM after 30 to 60 mins by gel electrophoresis inthe presence of exsess of ethidium bromide relative to control
How it was run: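 Cleavage-complex assay: purified TOP2 incubated with plasmid pHOT1. Agarose gel electrophoresis detects the linear (Lin) DNA form produced by trapped enzyme-cut intermediates.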

HeLa [23] = assay: Induction of apoptosis in human HeLa cells assessed as early apoptotic cells at 8 uM after 24 hrs by annexin V/Pi staining technique; type: functional
HBL-100 [24] = assay: Induction of apoptosis in human HBL100 cells assessed as early apoptotic cells at 4 uM after 24 hrs by annexin V/Pi staining technique; type: functional
T47D [25] = assay: Induction of apoptosis in human T47D cells assessed as late apoptotic cells at 6 uM after 24 hrs by annexin V/Pi staining technique; type: functional
[26] = biological target: DNA topoisomerase 2-alpha (Homo sapiens) (UniProt P11388); assay: Inhibition of human topoisomerase 2 alpha assessed as inhibition of relaxation of NcK plasmid pHOT1 at 100 uM after 30 to 60 mins by gel electrophoresis relative to control; how it was run: as §3
[27] = Antiproliferative activity against human MCF10A cells after 48 hrs by SRB assay; type: cell-based, MCF-10A; how it was run: as §1
T47D [28] = assay: Induction of apoptosis in human T47D cells assessed as early apoptotic cells at 8 uM after 24 hrs by annexin V/Pi staining technique; type: functional
HeLa [29] = assay: Cell cycle arrest in human HeLa cells assessed as accumulation of cells in G2/M phase after 24 hrs by flow cytometry; type: functional, cell-based; how it was run: as §2
HBL-100 [30] = assay: Induction of apoptosis in human HBL100 cells assessed as late apoptotic cells at 4 uM after 24 hrs by annexin V/Pi staining technique; type: functional
HBL-100 [31] = assay: Induction of apoptosis in human HBL100 cells assessed as late apoptotic cells at 2 uM after 24 hrs by annexin V/Pi staining technique; type: functional
HBL-100 [32] = assay: Induction of apoptosis in human HBL100 cells assessed as early apoptotic cells at 2 uM after 24 hrs by annexin V/Pi staining technique; type: functional
[33] = system: hTERT-HPNE (Homo sapiens); assay: Antiproliferative activity against hTERT-HPNE cells after 48 hrs by SRB assay
T47D [34] = assay: Induction of apoptosis in human T47D cells assessed as early apoptotic cells at 6 uM after 24 hrs by annexin V/Pi staining technique; type: functional
HeLa [35] = assay: Antiproliferative activity against human HeLa cells after 48 hrs by SRB assay; type: functional; how it was run: as §1
SW1573 [36] = assay: Cell cycle arrest in human SW1573 cells assessed as accumulation of cells in G2/M phase after 24 hrs by flow cytometry; type: functional, cell-based; how it was run: as §2
T47D [37] = assay: Cell cycle arrest in human T47D cells assessed as accumulation of cells in G2/M phase after 24 hrs by flow cytometry; type: functional, cell-based; how it was run: as §2

CCOC(=O)C#CCO/C=C/C(=O)OC
GI50 (SW1573 [1]): 1800 nM | GI50 (HBL-100 [2]): 2400 nM

CCCCCCCCCCC(C#CC(=O)OC)O/C=C/C(=O)OC (stereo not drawn)
GI50 (SW1573 [1]): 2000 nM | GI50 (HBL-100 [2]): 2200 nM

CCOC(=O)C#CC(O/C=C/C(=O)OCC)C(C)C (stereo not drawn)
GI50 (SW1573 [1]): 2800 nM | GI50 (HBL-100 [2]): 3000 nM

COC(=O)C#CC(O/C=C/C(=O)OC)C(C)c1ccccc1 (stereo not drawn)
GI50 (SW1573 [1]): 1200 nM | GI50 (HBL-100 [2]): 490 nM

CC(C)C(C#CC(=O)OC(C)(C)C)O/C=C/C(=O)OC(C)(C)C (stereo not drawn)
GI50 (SW1573 [1]): 4800 nM | GI50 (HBL-100 [2]): 3000 nM

CCCCCCC(C#CC(=O)OC)O/C=C/C(=O)OC (stereo not drawn)
GI50 (SW1573 [1]): 3300 nM | GI50 (HBL-100 [2]): 2500 nM

CCCCC(C#CC(=O)OC)O/C=C/C(=O)OC (stereo not drawn)
Activity (WiDr [3]): 12% | GI50 (SW1573 [1]): 240 nM | Activity (HBL-100 [4]): Dose-dependent effect | GI50 (T47D [5]): 3.8 µM | Activity (WiDr [6]): 28% | Activity (WiDr [7]): Dose-dependent effect | Activity [8]: Active | Activity [9]: Active | Activity (HeLa [10]): inactive | GI50 (WiDr [11]): 3.1 µM | Activity (WiDr [12]): 21% | Activity (HeLa [13]): inactive | Activity (HeLa [14]): 9% | Activity (HeLa [15]): inactive | Activity (HeLa [16]): 11% | Activity [17]: Active | Activity (WiDr [18]): 11% | GI50 at 48 h [19]: 1900 nM | Activity (T47D [20]): 19% | Activity (HeLa [21]): 8.7% | Activity [22]: inactive | Activity (HeLa [23]): 10% | Activity (HBL-100 [24]): 5.3% | Activity (T47D [25]): 24% | Activity [26]: Active | GI50 at 48 h [27]: 34 µM | Activity (T47D [28]): 11% | Activity (HeLa [29]): Dose-dependent effect | Activity (HBL-100 [30]): 12% | GI50 (HBL-100 [2]): 250 nM | Activity (HBL-100 [31]): 12% | Activity (HBL-100 [32]): 6.7% | GI50 at 48 h [33]: 1300 nM | Activity (T47D [34]): 12% | GI50 (HeLa [35]): 2800 nM | Activity (SW1573 [36]): Dose-dependent effect | Activity (T47D [37]): Dose-dependent effect

COC(=O)C#CC(O/C=C/C(=O)OC)C(C)C (stereo not drawn)
GI50 (SW1573 [1]): 750 nM | GI50 (HBL-100 [2]): 450 nM

C#CC(O/C=C/C(=O)OC)c1ccccc1 (stereo not drawn)
GI50 (SW1573 [1]): 31000 nM | GI50 (HBL-100 [2]): 26000 nM

COC(=O)C#CC(O/C=C/C(=O)OC)C1CC1 (stereo not drawn)
GI50 (SW1573 [1]): 1800 nM | GI50 (HBL-100 [2]): 250 nM

C#CCO/C=C/C(=O)OC
GI50 (SW1573 [1]): > 100000 nM | GI50 (HBL-100 [2]): > 100000 nM

CCOC(=O)C#CC(O/C=C/C(=O)OC)C(C)C (stereo not drawn)
GI50 (SW1573 [1]): 960 nM | GI50 (HBL-100 [2]): 880 nM

CCC(C)C(C#CC(=O)OC)O/C=C/C(=O)OC (stereo not drawn)
GI50 (SW1573 [1]): 910 nM | GI50 (HBL-100 [2]): 340 nM

COC(=O)C#CC(C)O/C=C/C(=O)OC (stereo not drawn)
GI50 (SW1573 [1]): 1700 nM | GI50 (HBL-100 [2]): 300 nM
